# According to paper PMC5992016 (Movement disorders : official journal of the Movement …, 2018):
# Where a name gives a salt, the structure may show the parent alone.
# How the values were obtained:
# [1] = test system: AIMs (abnormal involuntary movements) in rodents; settings: cited from earlier work; for effect on AIMs in rodents: inhibitor of PDEs 5, 6 and 9
# [2] = test system: hand movement speed in MPTP-treated macaques; test: Acute co-administration with s.c. L-Dopa: Klüver board test; type: in vivo, Macaca fascicularis
# [3] = test system: L-Dopa-induced dyskinesias in MPTP-treated macaques; test: Acute co-administration with s.c. L-Dopa: LID scores; type: in vivo, Macaca fascicularis; settings: L-Dopa optimal dose s.c.; amantadine 5 or 10 mg/kg s.c.
# Procedure, shortened: (§1)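 Used MPTP macaques (3 male, 2 female) on oral carbidopa/levodopa maintenance. Optimal s.c. L-Dopa methyl ester dose (MDS reduction 50–75%) was set per animal, with benserazide at one quarter. Amantadine or test compound (DMSO/cremophor) or vehicle was given s.c. just before. Blinded live and video scoring ran off-state, then from 30 min every 20 min. Part II: peak (50 min) and summed total. Part I: MDS AUC. Triplicate runs were averaged.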
# [4] = test system: parkinsonian motor disability in MPTP-treated macaques; test: Acute co-administration with s.c. L-Dopa: motor disability scores; type: in vivo, Macaca fascicularis; settings: amantadine 5 and 10 mg/kg s.c.
# Procedure, shortened: as §1
compound,measurement,setting,value
CCCOc1ccc(S(=O)(=O)N2CCN(CC)CC2)cc1-c1nc2c(CC)n(Cc3ccccn3)nc2c(=O)[nH]1 [UK343664],effect on AIMs in rodents,[1],improves AIMs
CCCOc1ccccc1-c1nc2nn[nH]c2c(=O)[nH]1 [zaprinast],effect on AIMs in rodents,[1],improves AIMs
FC(F)(F)Cn1cc(-c2ccncc2)c(-c2ccc(OCc3ccc4ccccc4n3)cc2)n1 [TP-10],antidyskinetic effects in rodents,[1]; preliminary tests,antidyskinetic effects
"NC12CC3CC(CC(C3)C1)C2 [amantadine, amantadine hydrochloride]",movement speed (time) in KBT in the on state,"[2]; L-Dopa optimal dose s.c., amantadine 10 mg/kg s.c.",increased
same,movement speed (time) in KBT,"[2]; L-Dopa suboptimal dose s.c., highest dose (MR1916 0.05 mg/kg, amantadine 10 mg/kg s.c.)",increased
same,effect on LID compared with MR1916,[3],similar
same,effect on MDS in the on state,[4]; L-Dopa optimal dose s.c.,significantly increased MDS
same,effect on MDS,[4]; L-Dopa suboptimal dose s.c.,reduced the beneficial effect of L-Dopa on MDS
